Measured values taken from ChEMBL document CHEMBL1150813, “Triterpene saponins from Vietnamese ginseng (Panax vietnamensis) and their hepatocytoprotective activity” (J Nat Prod, 2001).

Columns and labels:
Type in all cases: functional
Hepatocyte [1] = experiment: Hepatoprotective activity against D-galactosamine/TNFalpha-induced cell death in mouse hepatocytes assessed cell survival rate at 50 uM administered before 30 mins of TNFalpha challenge measured after 18 hrs by MTT assay
Method in brief: (§1)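 Primary mouse hepatocytes, isolated by collagenase perfusion, were cultured in William's E medium with 10% calf serum, dexamethasone and insulin at 1.5×10^4 cells/well. TNF-α (100 ng/mL) was added 30 min later. Viability was read by MTT after 18 h. Values are mean ± SD, n = 4 (normal and control n = 8), with Student's t-test versus control.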

Hepatocyte [2] = experiment: Hepatoprotective activity in mouse hepatocytes assessed protection against D-galactosamine/TNFalpha-induced cell death at 100 uM administered before 30 mins of TNFalpha challenge measured after 18 hrs; method in brief: as §1
Hepatocyte [3] = experiment: Hepatoprotective activity in mouse hepatocytes assessed protection against D-galactosamine/TNFalpha-induced cell death at 50 uM administered before 30 mins of TNFalpha challenge measured after 18 hrs; method in brief: as §1
Hepatocyte [4] = experiment: Hepatoprotective activity in mouse hepatocytes assessed inhibition of D-galactosamine/TNFalpha-induced cell death dosed administered before 30 mins of TNFalpha challenge measured after 18 hrs; method in brief: as §1
Hepatocyte [5] = experiment: Hepatoprotective activity in mouse hepatocytes assessed inhibition of D-galactosamine/TNFalpha-induced cell death at 100 uM administered before 30 mins of TNFalpha challenge measured after 18 hrs; method in brief: as §1
Hepatocyte [6] = experiment: Hepatoprotective activity in mouse hepatocytes assessed inhibition of D-galactosamine/TNFalpha-induced cell death at 50 uM administered before 30 mins of TNFalpha challenge measured after 18 hrs; method in brief: as §1
Hepatocyte [7] = experiment: Hepatoprotective activity against D-galactosamine/TNFalpha-induced cell death in mouse hepatocytes assessed cell survival rate at 100 uM administered before 30 mins of TNFalpha challenge measured after 18 hrs by MTT assay; method in brief: as §1
Hepatocyte [8] = experiment: Hepatoprotective activity against D-galactosamine/TNFalpha-induced cell death in mouse hepatocytes assessed cell survival rate at 25 uM administered before 30 mins of TNFalpha challenge measured after 18 hrs by MTT assay; method in brief: as §1
Hepatocyte [9] = experiment: Hepatoprotective activity in mouse hepatocytes assessed protection against D-galactosamine/TNFalpha-induced cell death at 12.5 uM administered before 30 mins of TNFalpha challenge measured after 18 hrs; method in brief: as §1
Hepatocyte [10] = experiment: Hepatoprotective activity in mouse hepatocytes assessed protection against D-galactosamine/TNFalpha-induced cell death at 25 uM administered before 30 mins of TNFalpha challenge measured after 18 hrs; method in brief: as §1
Hepatocyte [11] = experiment: Hepatoprotective activity in mouse hepatocytes assessed inhibition of D-galactosamine/TNFalpha-induced cell death at 12.5 uM administered before 30 mins of TNFalpha challenge measured after 18 hrs; method in brief: as §1
Hepatocyte [12] = experiment: Hepatoprotective activity in mouse hepatocytes assessed inhibition of D-galactosamine/TNFalpha-induced cell death at 25 uM administered before 30 mins of TNFalpha challenge measured after 18 hrs; method in brief: as §1
Hepatocyte [13] = experiment: Hepatoprotective activity against D-galactosamine/TNFalpha-induced cell death in mouse hepatocytes assessed cell survival rate at 12.5 uM administered before 30 mins of TNFalpha challenge measured after 18 hrs by MTT assay; method in brief: as §1
Hepatocyte [14] = experiment: Hepatoprotective activity in mouse hepatocytes assessed protection against D-galactosamine/TNFalpha-induced cell death at 200 uM administered before 30 mins of TNFalpha challenge measured after 18 hrs; method in brief: as §1
Hepatocyte [15] = experiment: Hepatoprotective activity in mouse hepatocytes assessed inhibition of D-galactosamine/TNFalpha-induced cell death at 200 uM administered before 30 mins of TNFalpha challenge measured after 18 hrs; method in brief: as §1
Hepatocyte [16] = experiment: Hepatoprotective activity against D-galactosamine/TNFalpha-induced cell death in mouse hepatocytes assessed cell survival rate at 200 uM administered before 30 mins of TNFalpha challenge measured after 18 hrs by MTT assay; method in brief: as §1

SMILES	Survival (Hepatocyte [1]) [%]	Activity (Hepatocyte [2]) [%]	Activity (Hepatocyte [3]) [%]	IC50 (Hepatocyte [4]) [µM]	inhibition (INH) (Hepatocyte [5]) [%]	inhibition (INH) (Hepatocyte [6]) [%]	Survival (Hepatocyte [7]) [%]	Survival (Hepatocyte [8]) [%]	Activity (Hepatocyte [9]) [%]	Activity (Hepatocyte [10]) [%]	inhibition (INH) (Hepatocyte [11]) [%]	inhibition (INH) (Hepatocyte [12]) [%]	Survival (Hepatocyte [13]) [%]	Activity (Hepatocyte [14]) [%]	inhibition (INH) (Hepatocyte [15]) [%]	Survival (Hepatocyte [16]) [%]
CC(=O)OC[C@H]1O[C@@H](O[C@H]2C[C@]3(C)[C@H](C[C@@H](O)[C@@H]4[C@@H]([C@]5(C)CC[C@@H](C(C)(C)O)O5)CC[C@]43C)[C@@]3(C)CC[C@H](O)C(C)(C)[C@H]23)[C@H](O[C@@H]2O[C@H](C)[C@@H](O)[C@H](O)[C@@H]2O)[C@@H](O)[C@@H]1O [VINA-GINSENOSIDE R1]	45.6	71.5	29	47	89.8	51.7	57	33.1	–	–	–	–	–	–	–	–
COc1cc(C2Oc3cc([C@H]4Oc5cc(O)cc(O)c5C(=O)[C@@H]4O)ccc3OC2CO)ccc1O (stereo partly drawn) [SILIBININ]	75	–	64.3	14	–	149.7	–	60	17.3	42.8	43.4	99.7	43.1	–	–	–
CC(C)=CCC[C@](C)(O[C@@H]1O[C@H](CO[C@@H]2OC[C@H](O)[C@H](O)[C@H]2O)[C@@H](O)[C@H](O)[C@H]1O)[C@H]1CC[C@]2(C)[C@@H]1[C@H](O)C[C@@H]1[C@@]3(C)CC[C@H](O[C@@H]4O[C@H](CO)[C@@H](O)[C@H](O)[C@H]4O[C@@H]4O[C@H](CO)[C@@H](O)[C@H](O)[C@H]4O)C(C)(C)[C@@H]3CC[C@]12C [GINSENOSIDE RB2]	36.7	21	7.6	105	48.8	22.1	44.7	–	–	–	–	–	–	43.3	100.8	60.3
CC(C)(O)[C@@H]1CC[C@@](C)([C@H]2CC[C@]3(C)[C@@H]2[C@H](O)C[C@@H]2[C@@]4(C)CC[C@H](O)C(C)(C)[C@@H]4[C@@H](O)C[C@]23C)O1 [PROTOPANAXATRIOL OXIDE II]	40.2	22.2	17.9	74	51.7	34.5	45.3	–	–	–	–	–	–	92.2	209.9	92.6
